Measured values from publication PMC4955388 (Bioorganic & medicinal chemistry letters, 2016).
Read-outs that look alike come from different tables or passages of the source.

How the values were obtained:
[1] = Intrinsic clearance in rat hepatic microsomes and predicted hepatic clearance; format: in vitro ADME; conditions: for Rat CLHEP (predicted hepatic clearance): calculated from rat microsomal CLINT; for CLint scaled at 1 µM: rat, liver microsomes
[2] = format: in vivo, rat; conditions: 1 h; for Concentration, Plasma HPV: hepatic portal vein
Method in brief: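 Rats received 10 mg/kg test compound orally, with vehicle or co-dosed with 1-aminobenzotriazole, a pan-irreversible cytochrome P450 inhibitor. At 1 h, concentrations were measured in systemic plasma, hepatic portal vein plasma and brain.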

[3] = po 10 mg/kg with vehicle (no ABT)

SMILES | Rat CLHEP (predicted hepatic clearance) [1] [mL/min/kg] | CLint scaled at 1 µM [1] [mL/min/kg] | Concentration, Brain ([2]; po 10 mg/kg co-dosed with ABT) | Concentration, Plasma systemic ([2]; po 10 mg/kg co-dosed with ABT) | Concentration, Plasma HPV ([2]; po 10 mg/kg co-dosed with ABT) | Concentration, Brain [2, 3] | Concentration, Plasma systemic [2, 3] | Concentration, Plasma HPV [2, 3]
Cc1ccc(S(=O)(=O)n2ccc(NC(=O)c3ccccn3)c2)cc1 [11l] | 68.2 | 2700 |  |  |  |  |  | 
Cc1cccc(S(=O)(=O)n2ccc(NC(=O)c3ccccn3)c2)c1 [11m] | 68.8 | 4040 |  |  |  |  |  | 
O=C(Nc1ccn(S(=O)(=O)c2ccc(Cl)cc2)c1)c1ccccn1 [11o] | 65.9 | 1130 |  |  |  |  |  | 
Cc1cc(S(=O)(=O)n2ccc(NC(=O)c3ccccn3)c2)ccc1Cl [11t] | 68.6 | 3440 | 175.5 ng/mg or g | 198.5 ng/mg or g | 764.5 ng/mg or g | 8.1 ng/mg or g | 7.4 ng/mg or g | 731 ng/mg or g

Continued, in another order:

Rat CLHEP (predicted hepatic clearance) [1] [mL/min/kg] | CLint scaled at 1 µM [1] [mL/min/kg] | SMILES | Concentration, Brain ([2]; po 10 mg/kg co-dosed with ABT) | Concentration, Plasma systemic ([2]; po 10 mg/kg co-dosed with ABT) | Concentration, Plasma HPV ([2]; po 10 mg/kg co-dosed with ABT) | Concentration, Brain [2, 3] | Concentration, Plasma systemic [2, 3] | Concentration, Plasma HPV [2, 3]
 | 293 | Cc1ccc(S(=O)(=O)n2ccc(NC(=O)c3ccccn3)c2)cc1C [11r, N-(1-((3,4-Dimethylphenyl)sulfonyl)-1H-pyrrol-3-yl)picolinamide] |  |  |  |  |  | 
68.7 | 3800 | Cc1ccc(S(=O)(=O)n2cc(NC(=O)c3ccccn3)cn2)cc1C [11s] |  |  |  |  |  | 
